In the library only some 1.8% were active in any assay of this set; here they are far more common.
697 NFkB inh: inhibitors of the PMA/ionomycin-induced NF-kB reporter in 697 B cells | 330,000 tested, 0.33% active | inhibition, % at 4 µM | AID 435022 | 697 B-cell NF-kB luciferase reporter, 16 h; in the data active means inhibition above about 35%
Gli-Sufu block: Gli-Sufu pathway antagonism; Sufu-KO-LIGHT fibroblasts, Gli luciferase reporter luminescence; inhibition, % at 5 µM; 340,000 tested, 0.74% active; AID 588413;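 active means inhibition above about 55%, limit read from the data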;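 further: 0% = DMSO-treated cells and 100% = wells with medium but no cells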
NR2E3 ag-1: agonists of human NR2E3 nuclear receptor | CHO-S Gal4-NCOR/VP16-NR2E3 two-hybrid, luciferase | inhibition of corepressor binding, % at 3.98 µM | 360,000 tested, 0.35% active;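 active means inhibition above the mean of all tested compounds plus 3 SD, cut at about 70% in these data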;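 further: 0% = DMSO with NR2E3 transfected cells and 100% = cells lacking NR2E3 construct; higher means lower luciferase signal from less NR2E3 corepressor binding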
Target sequence (Q9Y5X4 whole entry, looked up, the tested form may be a part): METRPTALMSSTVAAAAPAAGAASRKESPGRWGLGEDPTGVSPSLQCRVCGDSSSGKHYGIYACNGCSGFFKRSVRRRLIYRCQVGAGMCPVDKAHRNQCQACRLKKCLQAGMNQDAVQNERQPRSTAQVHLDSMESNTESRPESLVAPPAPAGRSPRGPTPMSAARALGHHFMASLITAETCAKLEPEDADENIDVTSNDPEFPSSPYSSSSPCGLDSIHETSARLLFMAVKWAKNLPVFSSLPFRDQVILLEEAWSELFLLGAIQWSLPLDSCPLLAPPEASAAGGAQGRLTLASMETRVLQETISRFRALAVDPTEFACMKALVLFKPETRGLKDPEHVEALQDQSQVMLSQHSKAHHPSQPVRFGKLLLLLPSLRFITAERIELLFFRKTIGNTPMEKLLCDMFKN
GalR3 antag: human GalR3 antagonism; 360,000 tested, 0.44% active; HEK293 GalR3-CNG cAMP membrane potential fluorescence; galR3 body fused to GalR1 C-terminus; O60755; AID 651719; inhibition, % at 3 µM;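 active means inhibition above the screen-wide average plus 3 SD, cut at about 13% in these data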;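 further: forskolin and galanin both at EC90 stimulate the cells; cAMP rise reported by CNG channel membrane potential dye signal; 0% = forskolin plus galanin with DMSO and 100% = forskolin alone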
Target sequence (O60755 1-299 limits assumed): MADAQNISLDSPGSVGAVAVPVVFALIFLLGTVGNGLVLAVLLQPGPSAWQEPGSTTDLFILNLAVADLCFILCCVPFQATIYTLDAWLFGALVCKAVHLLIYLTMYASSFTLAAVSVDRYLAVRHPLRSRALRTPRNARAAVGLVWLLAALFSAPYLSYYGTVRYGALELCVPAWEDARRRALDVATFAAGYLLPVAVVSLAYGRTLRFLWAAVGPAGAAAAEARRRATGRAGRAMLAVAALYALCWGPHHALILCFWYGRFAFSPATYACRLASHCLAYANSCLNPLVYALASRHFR
NR2E3 ag-2: agonists of human nuclear receptor NR2E3 | Q9Y5X4 | GST-NR2E3/biotin-RetCOR TR-FRET, 1536-well | inhibition of corepressor binding, % at 4.78 µM | 320,000 tested, 0.12% active | AID 2300;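 active means percent inhibition above the cutoff of mean plus 3 SD of all tested compounds, set per screening campaign, cut at about 20% in these data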;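 further: 0% = DMSO wells and 100% = biotin wells as full block of FRET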
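System: GST-tagged NR2E3 plus biotinylated RetCOR corepressor; Amount: 1.35 nM GST-tagged NR2E3 final; Dosing: single nominal compound dose of 4.8 µM; Schedule: 5 h incubation at 4 °C; Technique: TR-FRET with europium anti-GST and streptavidin-D2, 340 nm excitation; Controls: biotin wells as high control, 0.6% DMSO wells as low control.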
Jurkat NFkB inh: inhibitors of the PMA/ionomycin-induced NF-kB reporter in Jurkat cells. PMA/ionomycin-induced NF-kB luciferase reporter, luminescence. inhibition, % at 4 µM. 330,000 tested, 0.53% active. AID 435003; in the data active means inhibition above about 50%
NR2E3 ag confirm: NR2E3 agonism confirmed in two-hybrid assay | shares compounds with NR2E3 ag-1 | CHO-S mammalian two-hybrid NR2E3-NCOR, luciferase luminescence | inhibition, % at 3.98 µM | 2,300 tested, 51% active | AID 624378;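 active means average inhibition above a cutoff equal to the mean inhibition of all tested compounds plus one SD, cut at about 70% in these data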;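 further: 0% = DMSO in NR2E3 cells and 100% = DMSO in cells lacking NR2E3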
VP16 counter: reduces GAL4-VP16 reporter signal in NR2E3 counterscreen. shares compounds with NR2E3 ag-1. CHO-S GAL4-VP16 luciferase reporter, luminescence. inhibition, % at 3.98 µM. 2,300 tested, 29% active;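 active means mean inhibition above a cutoff equal to the average over all tested compounds plus one standard deviation, cut at about 70% in these data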;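 further: luciferase from a UAS reporter driven by GAL4-VP16 transactivation; 0% = DMSO with VP16-transfected cells and 100% = DMSO with cells lacking VP16; higher means less reporter light so more repression of VP16 activity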
The depositor's hits bear a star; · = no result given.

SMILES	697 NFkB inh	Gli-Sufu block	NR2E3 ag-1	GalR3 antag	NR2E3 ag-2	Jurkat NFkB inh	NR2E3 ag confirm	VP16 counter
CC(=O)Nc1cccc(C(=O)/C=C/c2ccc(F)cc2)c1	15	-20	6	1	6	-7	·	·
Nc1c(C(=O)Nc2ccc3c(c2)OCCO3)nnn1Cc1ccc(Cl)cc1	-137	-85	-126	-1	-1	-122	·	·
CC(C)[C@H](CO)N(Cc1cccc(F)c1)c1nc(Nc2cccc(Cl)c2)c2ncn(C(C)C)c2n1	-7	9	-8	-4	2	-23	·	·
C=CCN=C1NC(c2cccc(F)c2)C(C(=O)OC)=C(C)N1C (stereo not drawn)	·	·	·	-6	·	·	·	·
CCCCCCCCCS(=O)(=O)N/N=C/c1cccc([N+](=O)[O-])c1	9	4	53	-7	3	6	26	28
CC1CCc2nc(NC(=O)CSc3nc4ccccc4o3)sc2C1 (stereo not drawn)	-110	-1	84*	-7	1	-37	62	57
Cc1onc(-c2c(Cl)cccc2Cl)c1C(=O)Nc1ccc2c(c1)OCCO2	-7	0	2	5	2	4	·	·
CC(C)N1CCc2c(sc(NC(=O)c3nc4ccccc4s3)c2C(N)=O)C1	11	7	-13	-5	2	-15	·	·
N#Cc1c(N)n(C2OC(CO)C(O)C2O)c2ncnc(N)c12 (stereo not drawn)	·	-113	89*	-2	·	·	96*	89*
O=C(CN1C(=O)CCC1=O)NNc1ccc2ccccc2c1	-87	-5	31	-6	-3	-60	·	·
COc1ccccc1N1CCN(C(=O)c2cc3c(C)nc4ccccc4c3o2)CC1	-39	46	68	-2	1	23	62	56
O=C(Nc1cccc(Cl)c1)C1C2CCC3C(CCC21)C3(Cl)Cl (stereo not drawn)	-8	3	-29	-6	-1	5	·	·
O=C(O)CCc1ccc(S(=O)(=O)NCCc2ccccc2)cc1	5	0	-1	-3	0	-9	·	·
COc1ccccc1-c1cc2nc(C)c(CCC(=O)NCc3ccco3)c(C)n2n1	33	12	-27	2	3	9	·	·
Cc1cc(C(=O)CSc2nc3ccc(Cl)cc3[nH]2)c(C)n1CC1CCCO1 (stereo not drawn)	-10	0	57	-5	0	2	80*	64
COc1cnc(-c2ccccn2)nc1Oc1ccc(Cl)cc1	-15	-9	79*	-6	-1	-1	24	-25
Cc1cc2nc(-c3cccc(Cl)c3)c(Cc3ccccc3)n2c(C)c1Br	·	·	60	·	·	·	29	-15
COc1ccc(C2CC(=O)C(c3ccc4ccccc4c3)=CN2Cc2ccccc2)cc1 (stereo not drawn)	·	·	·	-3	·	·	·	·
COc1cc(NC(=O)c2cc(C)no2)cc(OC)c1OC	-1	10	-14	-10	0	-19	·	·
Cc1cc(OCC(=O)N2CCC(O)CC2)c2c(C)cc(=O)oc2c1	-7	-23	4	·	3	0	·	·
COc1ccc(CCNC(=O)C(=O)NCC2OCCN2S(=O)(=O)c2ccccc2)cc1 (stereo not drawn)	7	3	5	·	3	-10	·	·
Cc1csc(NC(=O)Cc2nn(C)c(=O)c3ccccc23)n1	-30	37	68	-3	2	9	65	54
CCCn1c(CN2CCN(c3cccc(Cl)c3)CC2)nc2c1c(=O)n(C)c(=O)n2C	-6	19	93*	·	-1	14	94*	85*
O=[N+]([O-])c1ccc2nc(-c3ccc(Cl)cc3)[nH]c2c1	-186	-80	-155	-4	-5	-142	·	·
CCOC(=O)c1ccc(NS(=O)(=O)c2cc3c4c(c2)CCN4C(=O)CC3)cc1	-1	12	63	-1	-2	12	22	28
SMILES	697 NFkB inh	Gli-Sufu block	NR2E3 ag-1	GalR3 antag	NR2E3 ag-2	Jurkat NFkB inh	NR2E3 ag confirm	VP16 counter
COc1ccccc1NS(=O)(=O)c1ccc2oc(SCc3ccc(F)cc3)nc2c1	-9	4	6	-11	-3	13	·	·
NNC(=O)c1ccc(CSc2cccc3cccnc23)cc1	17	-12	2	-5	-3	-14	·	·
COc1ccccc1C1CC(=O)Nc2cc(C)c(C)cc21 (stereo not drawn)	-19	20	-48	-13	3	35	·	·
Cc1ccc(S(=O)(=O)N2[C@@H](c3ccc(C(C)(C)C)cc3)C(C(=O)O)=CC[C@H]2c2ccc(C(C)C)cc2)cc1	-10	-5	-4	-5	·	-6	·	·
Cc1onc(-c2ccccc2Cl)c1C(=O)NC(=S)Nc1ccccc1F	-2	28	-2	-6	6	17	·	·
CC(c1ccco1)N(C(=O)c1ccc(Cl)c([N+](=O)[O-])c1)c1ccccn1 (stereo not drawn)	-1	2	-34	-10	6	-9	·	·
C[C@H]1CCC/C=C/[C@@H]2C[C@H](O)C[C@H]2[C@H](O)[C@H](S(=O)c2ccc(O)cc2)CC(=O)O1 (stereo partly drawn)	·	28	78*	-4	·	·	91*	47
CC(=O)N1CC(C)Sc2ccc(S(=O)(=O)NCCc3ccc(C)cc3)cc21 (stereo not drawn)	-11	23	80*	7	3	6	74*	68
COc1ccc(-c2cc(C)nc3c(-c4ccccc4)cnn23)cc1	·	-74	-97	-3	·	·	·	·
Nc1nc(Nc2ccccc2)nc2ccccc12	-145	-90	-110	-6	4	-112	·	·
COc1cccc(C(=O)c2sc(NC(C)C)nc2N)c1	-111	-12	94*	-2	2	6	94*	50
C[C@H](O)[C@@H]1CN2CCc3c([nH]c4c(-c5ccccc5)cccc34)[C@@H]2C[C@@H]1N(C)C(=O)Nc1ccccc1	·	·	·	-9	·	·	·	·
CC(C)(C)C(=O)Nc1ccc(Sc2ccc([N+](=O)[O-])cc2)cc1	-14	13	53	-6	-2	20	78*	54
COc1ccc(N2CCN(CC(=O)Nc3ccccc3C(=O)NCc3ccccc3)CC2)cc1	-9	9	-21	-7	-148	21	·	·
CCOC(=O)C1=C[C@@H](C(C)(C)C)N(S(=O)(=O)c2ccc([N+](=O)[O-])cc2)[C@H]1c1ccccc1	·	·	70*	-9	·	·	45	32
CCN(CC)CCNc1ccc(CO)c2oc3cc(Cl)ccc3c(=O)c12	·	·	-13	-8	·	·	·	·
Nc1nc2ccccc2cc1C(=O)NCCCCc1ccccc1	·	·	96*	·	·	·	97*	90*
O=C(NCc1ccccc1CN1CCCC1)c1cccc(N2CCCC2=O)c1	1	9	78*	-5	6	-10	-7	-9
O=c1cc(C(F)(F)F)nc(SC/C=C/c2ccccc2)[nH]1	3	12	52	·	1	10	77*	29

Bioassay records from PubChem BioAssay.
